Measured values from ChEMBL document CHEMBL3244167, “Lysosomotropic agents. 1. Synthesis and cytotoxic action of lysosomotropic detergents” (J Med Chem, 1979).
Each block holds one compound with its values, some of them ahead of it. The source made the active and inactive calls. The rule behind the calls is not given here.

Assays:
[1] = Induction of cell lysis in ox RBC at 0.375 mM measured at 4 hrs (reference value: 1.8 %); format: cell-based, Bos taurus, Erythrocyte; settings: cattle, ox red blood cells; read-out: Activity
[2] = Cytotoxicity against mouse peritoneal macrophages assessed as […] at 0.75 mM after 24 hrs (reference value: 10 %); format: functional, Peritoneal macrophage cell
Outline: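 Thioglycolate-stimulated mouse peritoneal macrophages, 2-4 × 10^6 cells/dish, in duplicate. Compound dosed from Me2SO solution at 1 µL/mL, final 0.750 mM; control Me2SO only. At 24 h, units of N-acetyl-β-D-glucosaminidase (lysosomal marker) and LDH (cytoplasmic marker) released into medium were measured, ±15%.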

Raji [3] = assay: Cytotoxicity to human Raji cells; format: functional, cell-based
[4] = Cytotoxicity against mouse peritoneal macrophages assessed as LDH release at 100 ug/ml after 24 hrs (reference value: 4 to 9 %); format: functional, Peritoneal macrophage cell
[5] = Induction of cell lysis in ox RBC at 0.375 mM measured at 1 hr (reference value: 1.7 %); format: cell-based, Bos taurus, Erythrocyte; settings: cattle, ox red blood cells; read-out: Activity
Raji [6] = assay: Cytotoxicity to human Raji cells at 40 ug/ml after 3 days; format: functional, cell-based
[7] = test system: Peritoneal macrophage cell; assay: Induction of large vacuole formation in mouse peritoneal macrophages at 5 ug/ml; format: functional, cell-based
HeLa = assay: Cytotoxicity to human HeLa cells at 100 ug/ml after 24 hrs; format: functional, cell-based
[8] = test system: Peritoneal macrophage cell; assay: Induction of cell death in mouse peritoneal macrophages at 25 ug/ml; format: functional, cell-based
P815 [9] = assay: Induction of cell death in mouse P815 cells assessed as [51Cr] release at 100 ug/ml at 5 hrs (reference value: 10%); format: functional
WI-38 = assay: Cytotoxicity to human W138 cells; format: functional, cell-based
MRC5 [10] = assay: Cytotoxicity to human MRC5 cells; format: functional, cell-based
RK13 = assay: Cytotoxicity to rabbit RK13 cells; format: functional, cell-based; settings: Oryctolagus cuniculus
[11] = Induction of cell lysis in rabbit RBC at 0.188 to 0.375 mM measured at 1 to 4 hrs; format: cell-based, Oryctolagus cuniculus; settings: erythrocyte, 375 µM
[12] = Induction of cell lysis in ox RBC at 0.188 mM measured at 4 hrs (reference value: 1.8 %); format: cell-based, Bos taurus, Erythrocyte; settings: cattle, ox red blood cells; read-out: Activity
Mus musculus [13] = assay: Toxicity in mouse at 500 mg/kg, ip after 10 days; format: organism-based; design: dose 500 mg/kg, route intraperitoneal; settings: in vivo, 240 h
Outline: (§1)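 Mice dosed ip; observed for 10 days.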

[14] = Induction of cell lysis in ox RBC at 0.188 mM measured at 1 hr (reference value: 1.7 %); format: cell-based, Bos taurus, Erythrocyte; settings: cattle, ox red blood cells; read-out: Activity
[15] = test system: Peritoneal macrophage cell; assay: Induction of cell death in mouse peritoneal macrophages at 50 ug/ml; format: functional, cell-based
[16] = test system: Peritoneal macrophage cell; assay: Induction of large vacuole formation in mouse peritoneal macrophages at 10 to 25 ug/ml; format: functional, cell-based
Raji [17] = assay: Cytotoxicity to human Raji cells at 10 ug/ml after 3 days; format: functional, cell-based
MRC5 [18] = assay: Cytotoxicity to human MRC5 cells at 10 ug/ml after 3 days; format: functional, cell-based
P815 [19] = assay: Induction of cell death in mouse P815 cells assessed as [51Cr] release at 75 ug/ml at 5 hrs; format: functional
P815 [20] = assay: Induction of cell death in mouse P815 cells assessed as [51Cr] release at 50 ug/ml at 5 hrs; format: functional
P815 [21] = assay: Induction of cell death in mouse P815 cells assessed as [51Cr] release at 25 ug/ml at 5 hrs; format: functional
P815 [22] = assay: Induction of cell death in mouse P815 cells assessed as [51Cr] release at 27 ug/ml at 5 hrs; format: functional
P815 [23] = assay: Induction of cell death in mouse P815 cells assessed as [51Cr] release at 1 ug/ml at 5 hrs; format: functional
P815 [24] = assay: Induction of cell death in mouse P815 cells assessed as [51Cr] release at 3 ug/ml at 5 hrs; format: functional
P815 [25] = assay: Induction of cell death in mouse P815 cells assessed as [51Cr] release at 9 ug/ml at 5 hrs; format: functional
Mus musculus [26] = assay: Toxicity in mouse at 250 mg/kg, ip after 10 days; format: organism-based; design: dose 250 mg/kg, route intraperitoneal; settings: in vivo, 240 h; outline: as §1

Structure (SMILES): CCCCCCCCCCCCNCC(F)(F)F
hemolysis at 4 h, 375 µM [1]: 6.5% | Activity [2]: 27% | Activity (Raji [3]): Active | Activity [4]: 10% | hemolysis at 1 h, 375 µM [5]: 5.2% | Activity (Raji [6]): Active | Activity [7]: Active | Activity (HeLa): Active | Activity [8]: Active | Activity (P815 [9]): 21% | Activity (WI-38): Active | Activity (MRC5 [10]): Active | Activity (RK13): Active | Activity [11]: Non-toxic | hemolysis at 4 h, 188 µM [12]: 7.3% | pKa (physchem): 5.5 | Activity (Mus musculus [13]): Non-toxic | hemolysis at 1 h, 188 µM [14]: 4.2%

Structure (SMILES): CCCNCC(F)(F)F
Activity [4]: 10%

pKa (physchem): 6.6
Structure (SMILES): CCCCCCCCCn1ccnc1

pKa (physchem): 5.9
Structure (SMILES): CCCCCCCCNCC(F)(F)F
Activity [2]: 19% | Activity [4]: 7%

Structure (SMILES): CCCCCCCCCCCCCCNCC(F)(F)F
Activity [2]: 25% | Activity [4]: 5%

Structure (SMILES): CCCCCCCCCCCCCc1ccncc1
Activity (Raji [3]): Active | Activity (Raji [6]): Active | Activity (P815 [9]): 10% | Activity (WI-38): Active | Activity (MRC5 [10]): Active | Activity (RK13): Active | Activity [15]: Active | pKa (physchem): 5.9 | Activity [16]: Active | Activity (Mus musculus [13]): Non-toxic

Structure (SMILES): CCCCCCCCCCCCN1CCOCC1
Activity (Raji [17]): Active | Activity (MRC5 [18]): Active | Activity (P815 [19]): 15% | Activity (P815 [20]): 14% | Activity (P815 [21]): 13% | Activity (P815 [9]): 85% | pKa (physchem): 7.6

Structure (SMILES): CCCCCCCCCCNCC(F)(F)F
Activity [2]: 32% | Activity [4]: 12%

Structure (SMILES): CCCCCCCCCCCCn1ccnc1
Activity (P815 [22]): 93% | Activity (P815 [23]): 10% | Activity (P815 [20]): 94% | Activity (P815 [24]): 11% | Activity (P815 [25]): 11%

Structure (SMILES): Cc1ccncc1
pKa (physchem): 6

Structure (SMILES): CCCCCCCCCCCCN [DODECYLAMINE]
hemolysis at 4 h, 375 µM [1]: 100% | hemolysis at 1 h, 375 µM [5]: 100% | hemolysis at 4 h, 188 µM [12]: 100% | hemolysis at 1 h, 188 µM [14]: 100%

pKa (physchem): 4.7
Structure (SMILES): CCCCCCCCCCCCCCCCCCNCC(F)(F)F
Activity [4]: 5%

pKa (physchem): 5.6
Structure (SMILES): CCCCCCCCCCCCCc1ccccn1

Structure (SMILES): Cn1ccnc1 [1-METHYLIMIDAZOLE]
pKa (physchem): 7

Structure (SMILES): CCCCCNCC(F)(F)F
Activity [2]: 14% | Activity [4]: 4%

pKa (physchem): 6
Structure (SMILES): CNCC(F)(F)F

pKa (physchem): 5.2
Structure (SMILES): CCCCCCCCCCCCCCCCNCC(F)(F)F
Activity [4]: 63%

Structure (SMILES): CCCCCCCCCCCCNCC(F)F
Activity (Mus musculus [26]): Non-toxic | Activity (P815 [9]): 45% | pKa (physchem): 7.5 | Activity (Mus musculus [13]): Toxic
